From ChEMBL document CHEMBL1629450, “Design, synthesis, and evaluation of dibenzo[c,h][1,6]naphthyridines as topoisomerase I inhibitors and potential anticancer agents” (J Med Chem, 2010)
The source made the active and inactive calls. The calls are words filed in the database; no cut-off is given here.

Experiments:
[1] = biological target: T1, DNA topoisomerase 1 (Homo sapiens) (UniProt P11387); test: Inhibition of human topoisomerase 1 assessed as induction of DNA damage using 161 base-pair fragment form pBluescript SK(-) phagemid DNA substrate by DNA cleavage assay
T1 sequence (whole entry): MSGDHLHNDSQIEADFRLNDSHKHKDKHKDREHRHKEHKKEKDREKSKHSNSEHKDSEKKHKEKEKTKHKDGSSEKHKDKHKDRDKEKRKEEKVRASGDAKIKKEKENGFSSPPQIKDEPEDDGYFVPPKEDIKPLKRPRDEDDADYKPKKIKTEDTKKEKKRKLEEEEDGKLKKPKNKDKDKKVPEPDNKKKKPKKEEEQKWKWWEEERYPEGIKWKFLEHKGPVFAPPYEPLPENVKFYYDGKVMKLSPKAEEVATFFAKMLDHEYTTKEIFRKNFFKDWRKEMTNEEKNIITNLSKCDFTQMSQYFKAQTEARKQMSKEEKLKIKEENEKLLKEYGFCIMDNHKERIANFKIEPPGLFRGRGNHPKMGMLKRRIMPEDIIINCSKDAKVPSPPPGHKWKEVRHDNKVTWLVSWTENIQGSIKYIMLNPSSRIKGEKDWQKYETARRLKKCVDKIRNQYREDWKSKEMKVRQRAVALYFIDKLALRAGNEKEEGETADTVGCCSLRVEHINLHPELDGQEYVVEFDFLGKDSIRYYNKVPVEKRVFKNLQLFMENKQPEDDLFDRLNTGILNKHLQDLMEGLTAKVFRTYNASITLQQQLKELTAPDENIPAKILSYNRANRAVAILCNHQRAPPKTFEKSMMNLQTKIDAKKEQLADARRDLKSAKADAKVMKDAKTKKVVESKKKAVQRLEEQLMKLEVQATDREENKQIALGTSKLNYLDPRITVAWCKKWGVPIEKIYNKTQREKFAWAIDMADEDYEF
In short: (§1)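 Baculovirus-purified human recombinant Top1 with 161 bp PvuII/HindIII fragment of pBluescript SK(-), 3'-end labeled at HindIII site with [α-32P]-dGTP by Klenow fill-in (~50 000 dpm/reaction). Incubated with drug, four 10-fold dilutions from 100 μM, 30 min at 22 °C. Stopped with 0.5% SDS (final), resolved on denaturing 16% polyacrylamide/7 M urea gels. Cleavage scored semiquantitatively.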

[2] = Antiproliferative activity against human OVACR3 cells after 48 hrs by SRB assay; type: functional; details: OVACR3, 48 h
[3] = Solubility of the compound in dimethyl sulfoxide solvent; type: physicochemical
[4] = system: K562; test: Antiproliferative activity against human K562 cells after 48 hrs by SRB assay; type: functional; details: K562, 48 h
[5] = system: UACC-62; test: Antiproliferative activity against human UACC62 cells after 48 hrs by SRB assay; type: functional; details: UACC-62, 48 h
[6] = system: HOP-62; test: Antiproliferative activity against human HOP62 cells after 48 hrs by SRB assay; type: functional; details: HOP-62, 48 h
[7] = system: UO-31; test: Antiproliferative activity against human UO31 cells after 48 hrs by SRB assay; type: functional; details: UO-31, 48 h
[8] = system: IGROV-1; test: Antiproliferative activity against human IGROV1 cells after 48 hrs by SRB assay; type: functional; details: IGROV-1, 48 h
[9] = system: SF-539; test: Antiproliferative activity against human SF539 cells after 48 hrs by SRB assay; type: functional; details: SF-539, 48 h
[10] = system: MCF7; test: Antiproliferative activity against human MCF7 cells after 48 hrs by SRB assay; type: functional; details: MCF7, 48 h
[11] = system: COLO 205; test: Antiproliferative activity against human COLO205 cells after 48 hrs by SRB assay; type: functional; details: COLO 205, 48 h
[12] = system: DU-145; test: Antiproliferative activity against human DU145 cells after 48 hrs by SRB assay; type: functional; details: DU-145, 48 h
[13] = Solubility of the compound in methanol solvent; type: physicochemical
[14] = system: SN12C; test: Antiproliferative activity against human SN12C cells after 48 hrs by SRB assay; type: functional
[15] = system: HCT-116; test: Antiproliferative activity against human HCT116 cells after 48 hrs by SRB assay; type: functional; details: HCT-116, 48 h
[16] = Antiproliferative activity against human RPMI18226 cells after 48 hrs by SRB assay; type: functional; details: RPMI18226, 48 h
[17] = biological target: T1, DNA topoisomerase 1 (Homo sapiens); test: Inhibition of human topoisomerase 1 assessed as induction of DNA cleavage at base-pair 97 using 161 base-pair fragment form pBluescript SK(-) phagemid DNA substrate by DNA cleavage assay; in short: as §1
[18] = Solubility of the compound in chloroform solvent; type: physicochemical
[19] = biological target: T1, DNA topoisomerase 1 (Homo sapiens); test: Inhibition of human topoisomerase 1 assessed as induction of DNA cleavage at base-pair 119 using 161 base-pair fragment form pBluescript SK(-) phagemid DNA substrate by DNA cleavage assay; in short: as §1

With COc1cc2c(=O)n(C)c3c4ccccc4[nH]c(=O)c3c2cc1OC the inhibition [1] was “inactive”.

In the case of COc1cc2c(Cl)nc3c4ccccc4nc(Cl)c3c2cc1OC, the inhibition [1] is reported as “inactive”.

For COc1cc2c(=O)n(CCCN3CCOCC3)c3c4ccccc4nc(Cl)c3c2cc1OC, the GI50 [2] was 6.3 µM, the solubility [3] was “soluble” and the GI50 [4] was 0.2 µM. The GI50 [5] was 6.8 µM, the GI50 [6] was 4.7 µM and the GI50 [7] was 0.02 µM. The GI50 [8] was 0.03 µM, the GI50 [9] was 12.3 µM and the GI50 [10] was 0.4 µM. For the same compound, the GI50 [11] was 0.33 µM, the GI50 [12] was 10.5 µM and the solubility [13] was “soluble”. The inhibition [1] was “Active”, the GI50 [14] was 13.2 µM and the GI50 [15] was 4.16 µM. The GI50 [16] was 0.1 µM, the inhibition [17] was “Active” and the solubility [18] was “soluble”. The inhibition [19] was “Active”.

COc1cc2c3c(n(C)c(=O)c2cc1OC)-c1cc2c(cc1C3=O)OCO2 gave a GI50 [2] of 22.4 µM, a GI50 [4] of 6 µM and a GI50 [5] of 0.6 µM. It also gave a GI50 [6] of 2.8 µM, a GI50 [7] of 1.7 µM and a GI50 [8] of 0.01 µM. For the same compound, the GI50 [9] was 1.7 µM, the GI50 [10] was 1.9 µM and the GI50 [11] was greater than 100 µM. The GI50 [12] was 4.8 µM, the GI50 [14] was 25.7 µM and the GI50 [15] was 11.5 µM. It also gave a GI50 [16] greater than 100 µM.

With COc1cc2c(=O)n(C)c3c4ccccc4nc(Cl)c3c2cc1OC the solubility [3] was “soluble”, the solubility [13] was “soluble” and the inhibition [1] was “Active”. The inhibition [17] was “Active” and the solubility [18] was “soluble”.

For C=CCn1c(=O)c2cc(OC)c(OC)cc2c2c(=O)[nH]c3ccccc3c21, the inhibition [1] was “inactive”.

For COc1cc2c(=O)n(CCCO)c3c4ccccc4[nH]c(=O)c3c2cc1OC, the inhibition [1] was “inactive”.

In the case of COc1cc2c(OC)nc3c4ccccc4nc(OC)c3c2cc1OC, the inhibition [1] is reported as “inactive”.
